T cell modulator – T cell immune modulation candidate; response (vesicle binding), % at 7 µM; 330,000 compounds, 0.068% hits; 2C CD8+ T cell-vesicle binding, flow cytometry; hits give low values;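 active means response, share of CD8 T cells binding vesicles, and their 90th percentile fluorescence all below set limits, cut at about 80% in these data, passing the limit was not always enough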;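 further: values below 100% mean blocked vesicle binding to the CD8+ T cells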
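Also added: QL9-peptide-loaded Drosophila micro-vesicles bearing Ld, ICAM-1 and B7-1; Test system: purified 2C TCR transgenic mouse naive CD8+ T cells; Measured by: cytometric PE anti-B7-1 and Alexa647 anti-CD8 signals after 1% paraformaldehyde fixation; Timing: binding step 1.5 h, 37 °C, antibody labelling 20 min, ice.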
Rce1 inh – blocks yeast Ras-converting enzyme. Q03530. calls only. yeast membranes, quenched prenylated peptide cleavage fluorescence. 290,000 compounds, 0.27% hits;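 active means fall in fluorescence gain of 50% or more versus controls, with final raw signal at or below 3038400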;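 further: plate controls were neutral control wells for no effect and wells lacking membranes for full effect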
MEKK3 PB1 HTS – MEKK3-MEK5 PB1 interaction, increase or decrease. AID 1529. binding response (% of control), % at 10 µM. bead-based flow cytometry, Alexa488-MEK5 binding to MEKK3; actives lie on both sides; 0 = blocked by unlabeled MEK5, 100 = vehicle. 290,000 compounds, 1.4% hits;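 active means binding response more than 3 SD above or below the average of its plate-row segment, actives on both sides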;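 further: Alexa488 bead fluorescence after subtracting the streptavidin-only scavenger bead signal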
MEKK2 WT-MEK5 – raises or lowers MEK5 binding to wildtype human MEKK2 PB1 domain; Q9Y2U5; bead flow cytometry, Alexa488-MEK5 binding to MEKK2 WT; actives lie on both sides; binding response (% of control), % at 10 µM; 290,000 compounds, 1.1% hits; in the data active means binding response below about 67% or above about 130%
UCH37 DUB inh – blocks the human deubiquitinase UCH37. 330,000 compounds, 0.33% hits. inhibition, % (test concentration not listed). purified proteasome/UCH37, Ub-AMC cleavage fluorescence. Q9Y5K5. AID 588478;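 active means mean inhibition over replicate wells above about 20%, limit read from the data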;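 further: 0% = compound-free wells with enzyme and 100% = wells lacking proteasome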
Target sequence (Q9Y5K5 whole entry, looked up): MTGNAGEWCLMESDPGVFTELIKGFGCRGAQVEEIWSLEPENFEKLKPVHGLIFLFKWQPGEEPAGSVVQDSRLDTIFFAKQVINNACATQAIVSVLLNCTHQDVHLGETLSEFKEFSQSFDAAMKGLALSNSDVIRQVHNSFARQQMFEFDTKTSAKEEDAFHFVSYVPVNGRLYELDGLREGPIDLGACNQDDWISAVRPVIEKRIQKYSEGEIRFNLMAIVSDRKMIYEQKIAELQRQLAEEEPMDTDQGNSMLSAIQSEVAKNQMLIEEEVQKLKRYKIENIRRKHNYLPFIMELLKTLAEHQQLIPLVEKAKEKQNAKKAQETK
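Material: human UCH37 enzyme supplied as purified proteasome complex / Amount: 0.15 nM proteasome as dispensed / Buffer or medium: pH 7.4 Tris-HCl (50 mM) with ovalbumin, ATP-MgCl2, DTT / Times: preincubation 30 min, reaction 25 min, room temperature / Technique: AMC fluorescence from Ub-AMC cleavage, excitation 355 nm, emission 460 nm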
MEKK2mut PB1 HTS – signal of MEK5 binding to mutant human MEKK2 PB1 domain; bead flow cytometry, Alexa488-MEK5 binding to MEKK2 mutant; percent response, % at 10 µM; 290,000 compounds, 0.35% hits; AID 1530; in the data active means percent response above about 24%, passing the limit was not always enough
MEKK2wt confirm – raises or lowers MEK5 binding to wildtype human MEKK2, retest | shares compounds with MEKK3 PB1 HTS | bead flow cytometry, Alexa488-MEK5 binding to MEKK2 WT; actives lie on both sides | binding response (% of control), % at 10 µM | 5,900 compounds, 2.4% hits | AID 1892; in the data active means binding response below about 16% or above about 210%; inactive means in between
MEKK2mut confirm – signal of MEK5 binding to mutant human MEKK2, retest. shares compounds with MEKK3 PB1 HTS. bead flow cytometry, Alexa488-MEK5 binding to MEKK2 mutant. percent response, % at 10 µM. 5,900 compounds, 2% hits. AID 1893; in the data active means percent response mostly above about 71%, no sharp cut-off; inactive means mostly below about 38%;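 further: higher means compound restores mutant binding toward wildtype level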
MEKK3-MEK5 inh – MEKK3-MEK5 PB1 inhibition, single concentration confirmation | bead flow cytometry, Alexa488-MEK5 binding to MEKK3; hits give low values | shares compounds with MEKK3 PB1 HTS | binding response (% of control), % at 10 µM | 5,900 compounds, 1.8% hits;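 active means binding response below 72% of control, or above a set upper limit, though filed actives all read lower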;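 further: 100% = DMSO only wells and 0% = binding blocked by excess unlabeled MEK5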
Active calls of the source: *; i = inactive; · = no result given; [ ] = another dose, or the depositor's remark. Sampled rows, rich in hits. Any-hit rate of the full collection: about 2.5%.

SMILES	T cell modulator	Rce1 inh	MEKK3 PB1 HTS	MEKK2 WT-MEK5	UCH37 DUB inh	MEKK2mut PB1 HTS	MEKK2wt confirm	MEKK2mut confirm	MEKK3-MEK5 inh
CN1CCN(CCCNC(=O)c2ccc(/C=C3\Sc4ccccc4N(Cc4ccccc4F)C3=O)cc2)CC1	·	i	97	167*	-13	36	190	62	110
CCCCn1c(SCC(=O)Nc2nc(C)cs2)nnc1-c1cccnc1	·	i	1.0*[inhibitor]	1.0*[inhibitor]	-1	-41	110	14	107
CCN1/C(=C/C=C/C=C/c2sc3ccccc3[n+]2CC)Sc2ccccc21	852	i	18*[inhibitor]	15*[inhibitor]	·	-8	40	-28	26*
COc1ccc(CSc2nc3ccccc3c(=O)[nH]2)cc1F	397	i	6.0*[inhibitor]	9.0*[inhibitor]	0	-23	100	0	104
COc1cc(C=NNC(=O)c2cccc(S(=O)(=O)N3CCCCC3)c2)cc(Br)c1O	·	·	·	·	0	·	·	·	·
Cc1ccc(CSc2nc3c(c(=O)[nH]2)CCC3)cc1	i	i	109	107	1	10	·	·	·
COc1cc2c(C(=O)NCCCOC(C)C)cn(CC(C)C)c(=O)c2cc1OC	416	i	81*[inhibitor]	87	1	-3	99	2	103
C=CCc1c(C)nc(C)nc1NN=Cc1ccccc1	·	·	·	·	10	·	·	·	·
COc1ccc(C(=O)C2CCCN(C(=O)c3ccc(F)cc3)C2)cc1OC (stereo not given)	304	i	100	101	4	2	·	·	·
COc1cccc(NC(=O)CSc2ncc(S(=O)(=O)c3ccccc3)c(=O)[nH]2)c1	98	i	134*	118	5	29	101	2	107
CCOC(=O)CCC(NC(=O)CCCCCCCCC(=O)NC(CCC(=O)OCC)C(=O)OCC)C(=O)OCC (stereo not given)	260	i	107	110	0	1	·	·	·
COCCn1c(=O)[nH]c2cc(C(=O)NCCc3ccc(S(N)(=O)=O)cc3)ccc2c1=O	450	·	135*	118	-25	4	100	-5	103
c1ccc2c(c1)CCN(c1nc(CN3CCOCC3)nc3sc4c(c13)CCCC4)C2	224	i	135*	107	-9	3	110	3	104
O=C(COC(=O)COc1ccccc1)NC1CCCc2ccccc21 (stereo not given)	224	i	99	112	-1	15	·	·	·
O=C(Cn1cc2c(n1)CCCC2)NCCCN1CCCC1	377	i	102	134*	3	2	113	4	94
COCCNC(=O)C(=O)NCC1OCCN1S(=O)(=O)c1ccc2c(c1)OCCO2 (stereo not given)	445	·	129*	124	0	23	104	4	105
O=C(NN=Cc1ccc2nccnc2c1)c1ccncc1	·	·	·	·	12	·	·	·	·
Cc1cc(C(=O)N/N=C/c2cc(N=Nc3ccccc3)ccc2O)n[nH]1	281	i	38*[inhibitor]	66	·	-4	79	-16	86
Cn1c(SCC(=O)NN=C/C=C/c2ccco2)nc2ccccc21	·	·	·	·	11	·	·	·	·
Cc1ccccc1C(=O)NC1CCN(CC(=O)Nc2ccc3c(c2)OCCO3)CC1	170	i	88	89	4	-14	·	·	·
CCOC(=O)c1c(C)n(C)c2ccc(OC)c(NC(=O)CN3CCN(C4CCCCC4)CC3)c12	753	i	99	102	0	-5	·	·	·
Cc1ccccc1OCC(=O)NN=C/C=C/c1ccccc1	·	·	·	·	6	·	·	·	·
O=C(N1CCN(c2ccccc2F)CC1)C1(c2cccs2)CCOCC1	250	i	134*	106	0	0	97	2	103
